ChEMBL document CHEMBL6134766, “Design, synthesis, and evaluation of benzhydrylpiperazine-based novel dual COX-2/5-LOX inhibitors with anti-inflammatory and anti-cancer activity” (RSC Med Chem, 2025)
Calls of active or inactive are those of the source. The rule behind the calls is not given here.

What was measured:
[1] = Half life in male Wistar rat at 10 mg/kg, po measured up to 24 hrs by HPLC analysis; format: ADME, organism-based; details: in vivo
How it was run: (§1)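 Overnight-fasted male Wistar rats, 200–250 g, single 10 mg kg−1 p.o. in 0.3% sodium CMC; blood at 0, 0.5, 1, 2, 4, 8, 16, 24 h into heparin tubes; plasma MeOH-extracted, HPLC (MeOH:H2O 85:15, 254 nm) against calibration curve; extravascular non-compartmental analysis; mean ± SD (n = 3).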

[2] = system: Drosophila; assay: Toxicity in wild-type Drosophila assessed as reduction in eclosion rate at 200 uM, po via food to female and male flies and measured in F1 generation flies after 15 days; format: organism-based; parameters: scale not given: the % may be the effect or the level left; details: in vivo, 360 h, time 15 day
How it was run: (§2)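 Ten virgin female and male Oregon R+ flies crossed on food containing compound (1, 10, 50, 100 or 200 μM), held at 24 ± 1 °C; F1 generation followed 15 days; percent eclosion versus untreated controls; Dunnett's multiple comparisons.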

[3] = system: Drosophila; assay: Toxicity in wild-type Drosophila assessed as eclosion rate at 10 uM, po via food to female and male flies and measured in F1 generation flies after 15 days; format: organism-based; details: in vivo, 360 h, time 15 day; how it was run: as §2
[4] = Cmax in male Wistar rat at 10 mg/kg, po measured up to 24 hrs by HPLC analysis; format: ADME, organism-based; details: in vivo; how it was run: as §1
[5] = Tmax in male Wistar rat at 10 mg/kg, po measured up to 24 hrs by HPLC analysis; format: ADME, organism-based; details: in vivo; how it was run: as §1
[6] = system: Drosophila; assay: Anti-cancer activity in Drosophila harboring UAS-Ras V12 mutant assessed as rescue of third instar larval lethality at 10 to 50 uM, po; format: functional, organism-based; details: dose 10-50 µM
How it was run: (§3)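 UAS-RasV12 glial glioblastoma model (repo-GAL4/UAS-RasV12) in Drosophila, with Oregon R+ wild-type flies as control. Flies reared at 24 ± 1 °C on standard corn food containing compound at 10 or 50 μM. Percent of animals at each developmental stage (third instar larva, pupa) scored. Significance by Tukey's multiple comparisons test.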

[7] = Toxicity in wild-type Drosophila assessed as lethal dose administered orally via food to female and male flies and measured in F1 generation flies after 15 days; format: organism-based; details: both, in vivo, route po, time 15 day, read-out: LD50
How it was run: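 Wild-type Oregon R+ flies (10 virgin females and males) were crossed on standard food containing 1, 10, 50, 100 or 200 μM compound and kept at 24 ± 1 °C. The F1 generation was followed for 15 days, scoring percent adult eclosion against an untreated control. LD50 was derived from the eclosion data, with Dunnett's test.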

[8] = system: Drosophila; assay: Anti-cancer activity in Drosophila harboring UAS-Ras V12 mutant assessed as improvement in pupal development at 10 uM, po; format: functional, organism-based; how it was run: as §3
[9] = system: Drosophila; assay: Anti-cancer activity in Drosophila harboring UAS-Ras V12 mutant assessed as increase in early pupal developmental differentiation at 10 to 50 uM, po; format: functional, organism-based; details: dose 10-50 µM; how it was run: as §3
[10] = system: MIA PaCa-2; assay: Cytotoxicity against human MIA PaCa-2 cells assessed as growth inhibition incubated for 48 hrs by SRB assay; details: MIA PaCa-2, 48 h
[11] = system: A549; assay: Cytotoxicity against human A549 cells assessed as growth inhibition incubated for 48 hrs by SRB assay; details: A549, 48 h
[12] = system: Drosophila; assay: Anti-cancer activity in Drosophila harboring UAS-Ras V12 mutant assessed as improvement in early pupal survivability at 10 to 50 uM, po; format: functional, organism-based; details: dose 10-50 µM; how it was run: as §3
[13] = system: Drosophila; assay: Toxicity in wild-type Drosophila assessed as eclosion rate at 100 uM, po via food to female and male flies and measured in F1 generation flies after 15 days; format: organism-based; details: in vivo, 360 h, time 15 day; how it was run: as §2
[14] = system: Drosophila; assay: Toxicity in wild-type Drosophila assessed as reduction in eclosion rate at 100 uM, po via food to female and male flies and measured in F1 generation flies after 15 days; format: organism-based; parameters: scale not given: the % may be the effect or the level left; details: in vivo, 360 h, time 15 day; how it was run: as §2
[15] = system: Drosophila; assay: Anti-cancer activity in Drosophila harboring UAS-Ras V12 mutant assessed as improvement in larval development to pupal transition at 10 to 50 uM, po; format: functional, organism-based; details: dose 10-50 µM; how it was run: as §3
[16] = system: Drosophila; assay: Anti-cancer activity in Drosophila harboring UAS-Ras V12 mutant assessed as improvement in third instar larval survivability at 10 to 50 uM, po; format: functional, organism-based; details: dose 10-50 µM; how it was run: as §3
[17] = system: Drosophila; assay: Toxicity in wild-type Drosophila assessed as eclosion rate at 1 uM, po via food to female and male flies and measured in F1 generation flies after 15 days; format: organism-based; details: in vivo, 360 h, time 15 day; how it was run: as §2

For `Clc1ccc(-c2nnc(CN3CCN(C(c4ccccc4)c4ccc(Cl)cc4)CC3)o2)cc1` (configuration not stated), the half-life [1] was 2.11 h, the Activity [2] was 24% and the Activity [3] was ~ 84%. The Cmax [4] was 10300 ng/mL, the Tmax [5] was 3 h and the Activity [6] was “Active”. The LC50 at 360 h [7] was 100000 nM, the Activity [8] was “Active” and the Activity [9] was “Active”. For the same compound, the GI50 [10] was 2320 nM, the GI50 [11] was 731 nM and the Activity [12] was “Active”. The Activity [13] was under 50%, the Activity [14] was 41% and the Activity [15] was “Active”. The Activity [16] was “Active” and the Activity [17] was ~ 92%.
